From publication PMC7217345 (Annals of Oncology, 2020)

Key:
[1] = tested on: patients with metastatic castration-resistant prostate cancer; assay: Phase I dose escalation; format: in vivo, human
Summary of the method: (§1)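 Open-label, single-centre 3+3 escalation in mCRPC. Capivasertib was given b.i.d. 4/7, starting at 320 mg with predefined escalation and de-escalation. A 7-day cycle 0 (single dose on D1) preceded 28-day cycles of capivasertib plus enzalutamide 160 mg daily. MTD/RP2D was the highest level with ≥6 patients and <1/3 with DLT. AEs were graded by CTCAE v4.0 from first dose to 30 days post-discontinuation. All treated patients were included.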

[2] = Plasma pharmacokinetics of capivasertib; format: in vivo, human
Summary of the method: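 Venous blood was sampled serially up to 48 h post-dose on C0D1 (capivasertib alone) and on C2D1, C2D4 and C2D11 (with enzalutamide). Cmax, Tmax and AUC8h were derived. Geometric means of dose-normalised Cmax and AUC8h were compared between cycle 2 and cycle 0.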

[3] = tested on: pERK; assay: IHC for pERK expression in tumour biopsies; format: in vivo, human; conditions: with enzalutamide, including two of the responders
[4] = tested on: pThr246 PRAS40; assay: Pharmacodynamics: phosphorylated Thr246 PRAS40 in hair follicles; format: in vivo, human
Summary of the method: (§2)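 mCRPC patients took a single capivasertib dose on cycle 0 day 1, followed by PK and PD sampling. Combination with enzalutamide 160 mg daily began at C1D1, with capivasertib b.i.d. on a 4/7 schedule. Platelet-rich plasma and hair follicles were assayed for pSer9 and total GSK3β and for pThr246 and total PRAS40. Statistics used one-way ANOVA with […] and Dunnett's tests, with P<0.05 as significant.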

[5] = tested on: pSer9 GSK3β; assay: Pharmacodynamics: phosphorylated Ser9 GSK3β in platelet-rich plasma; format: in vivo, human; conditions: 400 mg alone (cycle 0)
Summary of the method: as §2

[6] = tested on: patients; conditions: 4 days on and 3 days off every week (4/7); cited from earlier work
[7] = tested on: patients with metastatic castration-resistant prostate cancer; assay: Treatment-related adverse events; format: in vivo, human; conditions: Total N=15, with enzalutamide
Summary of the method: as §1

[8] = tested on: metastatic prostate cancer patients; conditions: overall population; marked benefit for PTEN loss; cited from earlier work

With `NC1(C(=O)N[C@@H](CCO)c2ccc(Cl)cc2)CCN(c2nc[nH]c3nccc2-3)CC1` [capivasertib] the “patients experiencing a DLT (maculopapular rash)” value ([1]; 400 mg b.i.d., with enzalutamide) was 1/6, the “RP2D (recommended phase II dose)” value ([1]; 4/7 schedule, with enzalutamide 160 mg daily) was 400 mg b.i.d and the “fatal SAEs” value ([1]; all dose levels) was “no fatal SAEs”. For the same compound, the “patients with dosing interruption or reduction” value ([1]; beyond cycle 1, six of fourteen patients) was 42.9%, the “dosing interruptions or reductions due to AEs” value ([1]; during the DLT period, five of nine patients) was 55.6% and the “AEs judged to be treatment-related” value ([1]; of 259 AEs, safety population) was 42.5%. For the same compound, the AEs reported ([1]; safety population, all dose levels) was 259, the “patients in whom enzalutamide decreased both Cmax and AUC” value ([2]; compared with capivasertib monotherapy) was 11 out of 13 and the “approximate mean decrease of Cmax and AUC” value ([2]; cycle 2 (with enzalutamide) compared with cycle 0 (monotherapy)) was about 40%. For the same compound, the “pERK expression by IHC, post-treatment vs baseline” value [3] was “increased after treatment in three patients”, the “mean percentage reduction in PRAS40” value ([4]; 320 mg with enzalutamide) was −34% and the “mean percentage reduction in PRAS40” value ([4]; 320 mg without enzalutamide) was 38%. For the same compound, the “mean percentage reduction in PRAS40” value ([4]; 400 mg with enzalutamide) was 22%, the “mean percentage reduction in PRAS40” value ([4]; 400 mg without enzalutamide) was 23% and the “mean percentage reduction in PRAS40” value ([4]; 480 mg with enzalutamide) was 40%. For the same compound, the “mean percentage reduction in PRAS40” value ([4]; 480 mg without enzalutamide) was 26%, the “mean decrease in pGSK3β compared with baseline” value (shortened to “mean decrease in pGSK3β”) ([5]; 2 h after dose) was 56% and the “mean decrease in pGSK3β” value ([5]; 4 h after dose) was 44%. The “mean decrease in pGSK3β” value ([5]; 8 h after dose) was 22%, the “single-agent recommended phase II dose (RP2D)” value [6] was 480 mg b.i.d and the “Hyper-glycaemia, Grade 3/4” value [7] was 26.7%.

In the case of `CC(C)NC[C@@H](C(=O)N1CCN(c2ncnc3c2[C@H](C)C[C@H]3O)CC1)c1ccc(Cl)cc1` [ipatasertib], the “rPFS, abiraterone with vs without ipatasertib” value [8] is listed as “improved rPFS”.
